According to ChEMBL document CHEMBL1155469, “Peptide nucleic acids conjugated to short basic peptides show improved pharmacokinetics and antisense activity in adipose tissue” (J Med Chem, 2010):
Activity calls are given as the source filed them. The rule behind the calls is not given here.

Columns and labels:
[1] = system: Mus musculus; assay: Inhibition of PTEN expression in Balb/C mouse liver at 10 to 40 mg/kg, ip administered thrice a week for 2 weeks measured 48 hrs after last dose by Western blot analysis; format: functional, organism-based
Summary of the method: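 Male Balb/c mice, 6–8 wk, n=4/group, dosed i.p. in PBS 3x/wk for 2 wk and killed 48 h after the last dose. Tissue was homogenized in RIPA buffer with protease inhibitors, and protein was measured by Lowry assay. Lysates were run on 10% PAGE and blotted to PVDF. Blots were probed with rabbit anti-PTEN (1:1000) and HRP anti-rabbit (1:2500), with ECL detection.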

[2] = system: Mus musculus; assay: Toxicity in Balb/C mouse assessed as increase in spleen weight at 40 mg/kg, ip administered thrice a week for 2 weeks measured 48 hrs after last dose; format: organism-based; parameters: dose 40 mg/kg, route intraperitoneal; details: in vivo
Summary of the method: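 Male Balb/c mice, 6–8 wk, n=4/group, were dosed i.p. in PBS 3x/wk for 2 wk at 40 mg/kg. They were killed by cervical dislocation 48 h after the last dose. Spleen weight was taken at necropsy and compared with the saline-treated group.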

[3] = system: Mus musculus; assay: Toxicity in Balb/C mouse assessed as change in serum AST levels at 10 to 40 mg/kg, ip administered thrice a week for 2 weeks measured 48 hrs after last dose; format: organism-based; parameters: dose 10-40 mg/kg, route intraperitoneal; details: in vivo
Summary of the method: (§1)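 Male Balb/c mice, 6–8 wk, n=4/group, received compound i.p. in PBS (10 ul/g) 3x/wk for 2 wk. Body weight was monitored throughout. At 48 h after the last dose, mice were anesthetized with isoflurane and bled by cardiac puncture. Serum AST, ALT, BUN, bilirubin, glucose and triglycerides were compared with the saline group. ALT rise below 2x normal was counted as absent.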

[4] = system: Mus musculus; assay: Toxicity in Balb/C mouse assessed as change in body weight at 10 to 40 mg/kg, ip administered thrice a week for 2 weeks measured 48 hrs after last dose; format: organism-based; parameters: dose 10-40 mg/kg, route intraperitoneal; details: in vivo; summary of the method: as §1
[5] = system: Mus musculus; assay: Inhibition of PTEN expression in Balb/C mouse kidney assessed as upregulation of isoform lacking exon at 40 mg/kg, ip administered thrice a week for 2 weeks measured 48 hrs after last dose […]; format: functional; parameters: scale not given: the % may be the effect or the level left; details: route intraperitoneal
[6] = system: Mus musculus; assay: Inhibition of PTEN expression in ip dosed Balb/C mouse white adipose tissue assessed as upregulation of isoform lacking exon administered thrice a week for 2 weeks measured 48 hrs after last dose […]; format: functional, organism-based
[7] = system: Mus musculus; assay: Toxicity in Balb/C mouse assessed as change in serum bilirubin levels at 10 to 40 mg/kg, ip administered thrice a week for 2 weeks measured 48 hrs after last dose; format: organism-based; parameters: dose 10-40 mg/kg, route intraperitoneal; details: in vivo; summary of the method: as §1
[8] = system: Mus musculus; assay: Toxicity in Balb/C mouse assessed as change in blood urea nitrogen levels at 10 to 40 mg/kg, ip administered thrice a week for 2 weeks measured 48 hrs after last dose; format: organism-based; parameters: dose 10-40 mg/kg, route intraperitoneal; details: in vivo; summary of the method: as §1
[9] = system: Mus musculus; assay: Inhibition of PTEN expression in ip dosed Balb/C mouse white adipose tissue assessed as reduction of full length transcript administered thrice a week for 2 weeks measured 48 hrs after last dose […]; format: functional, organism-based
[10] = system: Mus musculus; assay: Acute toxicity in Balb/C mouse assessed as change in organ weight at 37 mg/kg, ip administered thrice a week for 2 weeks measured 48 hrs after last dose; format: organism-based; parameters: dose 37 mg/kg, route intraperitoneal; details: in vivo
Summary of the method: (§2)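 Male Balb/c mice aged 6–8 weeks, n=4 per group, dosed i.p. with compound suspended in PBS and filter sterilized, 10 ul/g body weight. Body weight tracked throughout the live phase. Under isoflurane anaesthesia, terminal cardiac-puncture bleed; serum taken for transaminases and other chemistries. Sacrifice by cervical dislocation 48 h after last dose, with liver and spleen weighed at necropsy. Kidneys examined by histopathology.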

[11] = system: Mus musculus; assay: Toxicity in Balb/C mouse assessed as change in serum triglyceride levels at 10 to 40 mg/kg, ip administered thrice a week for 2 weeks measured 48 hrs after last dose; format: organism-based; parameters: dose 10-40 mg/kg, route intraperitoneal; details: in vivo; summary of the method: as §1
[12] = system: Mus musculus; assay: Inhibition of PTEN expression in Balb/C mouse kidney assessed as reduction of full length transcript at 40 mg/kg, ip administered thrice a week for 2 weeks measured 48 hrs after last dose […]; format: functional; parameters: scale not given: the % may be the effect or the level left; details: route intraperitoneal
[13] = system: Mus musculus; assay: Toxicity in Balb/C mouse assessed as change in serum glucose levels at 10 to 40 mg/kg, ip administered thrice a week for 2 weeks measured 48 hrs after last dose; format: organism-based; parameters: dose 10-40 mg/kg, route intraperitoneal; details: in vivo; summary of the method: as §1
[14] = system: Mus musculus; assay: Acute toxicity in Balb/C mouse assessed as change in serum chemistry at 25 mg/kg, ip administered BID for 5 days measured 48 hrs after last dose; format: organism-based; parameters: dose 25 mg/kg, route intraperitoneal; details: in vivo; summary of the method: as §2
[15] = system: Mus musculus; assay: Acute toxicity in Balb/C mouse assessed as change in body weight at 25 mg/kg, ip administered BID for 5 days measured 48 hrs after last dose; format: organism-based; parameters: dose 25 mg/kg, route intraperitoneal; details: in vivo; summary of the method: as §2
[16] = system: Mus musculus; assay: Acute toxicity in Balb/C mouse assessed as change in serum chemistry at 37 mg/kg, ip administered thrice a week for 2 weeks measured 48 hrs after last dose; format: organism-based; parameters: dose 37 mg/kg, route intraperitoneal; details: in vivo; summary of the method: as §2
[17] = system: Mus musculus; assay: Toxicity in Balb/C mouse assessed as change in serum ALT levels at 10 to 40 mg/kg, ip administered thrice a week for 2 weeks measured 48 hrs after last dose; format: organism-based; parameters: dose 10-40 mg/kg, route intraperitoneal; details: in vivo; summary of the method: as §1
[18] = system: Mus musculus; assay: Acute toxicity in Balb/C mouse assessed as change in body weight at 37 mg/kg, ip administered thrice a week for 2 weeks measured 48 hrs after last dose; format: organism-based; parameters: dose 37 mg/kg, route intraperitoneal; details: in vivo; summary of the method: as §2
[19] = system: Mus musculus; assay: Acute toxicity in Balb/C mouse assessed as change in organ weight at 25 mg/kg, ip administered BID for 5 days measured 48 hrs after last dose; format: organism-based; parameters: dose 25 mg/kg, route intraperitoneal; details: in vivo; summary of the method: as §2
[20] = system: Mus musculus; assay: Inhibition of PTEN expression in Balb/C mouse liver assessed as increase in mRNA levels at 8.25 mg/kg, ip administered thrice a week for 2 weeks measured 48 hrs after last dose […]; format: functional, organism-based; parameters: dose 8.25 mg/kg
Summary of the method: (§3)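 Male Balb/c mice, n=4 per group, dosed i.p. in PBS and sacrificed 48 h after last dose. Liver, kidney and adipose tissue homogenised at once in 4 M guanidine isothiocyanate, 25 mM EDTA, 50 mM Tris-HCl pH 6. RNA purified on columns and run by fluorescence-based quantitative RT-PCR. Target transcript levels normalised to cyclophilin A and expressed relative to saline-treated controls.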

[21] = system: Mus musculus; assay: Inhibition of PTEN expression in Balb/C mouse adipose tissue assessed as increase in mRNA levels at 8.25 mg/kg, ip administered thrice a week for 2 weeks measured 48 hrs after last dose by […]; format: functional, organism-based; parameters: dose 8.25 mg/kg; summary of the method: as §3
[22] = system: Mus musculus; assay: Inhibition of PTEN expression in Balb/C mouse kidney assessed as increase in mRNA levels at 33 mg/kg, ip administered as single dose measured 48 hrs after last dose […]; format: functional, organism-based; parameters: dose 33 mg/kg; summary of the method: as §3
[23] = system: Mus musculus; assay: Inhibition of PTEN expression in Balb/C mouse kidney assessed as increase in mRNA levels at 8.25 mg/kg, ip administered thrice a week for 2 weeks measured 48 hrs after last dose […]; format: functional, organism-based; parameters: dose 8.25 mg/kg; summary of the method: as §3
[24] = system: Mus musculus; assay: Acute toxicity in Balb/C mouse assessed as necrosis in kidney at 8.5 mg/kg, ip administered thrice a week for 2 weeks measured 48 hrs after last dose; format: organism-based; parameters: dose 8.5 mg/kg, route intraperitoneal; details: in vivo; summary of the method: as §2
[25] = system: Mus musculus; assay: Acute toxicity in Balb/C mouse assessed as reduction in body weight at 8.5 mg/kg, ip administered thrice a week for 2 weeks measured 48 hrs after last dose; format: organism-based; parameters: dose 8.5 mg/kg, route intraperitoneal; details: in vivo; summary of the method: as §2
[26] = system: Mus musculus; assay: Acute toxicity in Balb/C mouse assessed as necrosis in kidney at 33 mg/kg, ip administered thrice a week for 2 weeks measured 48 hrs after last dose; format: organism-based; parameters: dose 33 mg/kg, route intraperitoneal; details: in vivo; summary of the method: as §2
[27] = system: Mus musculus; assay: Acute toxicity in Balb/C mouse assessed as reduction in body weight at 33 mg/kg, ip administered thrice a week for 2 weeks measured 48 hrs after last dose; format: organism-based; parameters: dose 33 mg/kg, route intraperitoneal; details: in vivo; summary of the method: as §2

Cc1cn(CC(=O)N(CCNC(=O)CN(CCNC(=O)[C@H](CCCCN)N(CCNC(=O)[C@H](CCCCN)NC(=O)[C@H](CCCCN)NC(=O)[C@H](CCCCN)NC(=O)[C@H](CCCCN)NC(=O)[C@H](CCCCN)NC(=O)[C@H](CCCCN)NC(=O)[C@H](CCCCN)NC(=O)[C@@H](N)CCCCN)C(=O)Cn2cc(C)c(=O)[nH]c2=O)C(=O)Cn2ccc(N)nc2=O)CC(=O)NCCN(CC(=O)NCCN(CC(=O)NCCN(CC(=O)NCCN(CC(=O)NCCN(CC(=O)NCCN(CC(=O)NCCN(CC(=O)NCCN(CC(=O)NCCN(CC(=O)NCCN(CC(=O)NCCN(CC(=O)NCCN(CC(=O)NCCN(CC(=O)N[C@@H](CCCCN)C(N)=O)C(=O)Cn2cnc3c(N)ncnc32)C(=O)Cn2ccc(N)nc2=O)C(=O)Cn2cnc3c(N)ncnc32)C(=O)Cn2cc(C)c(=O)[nH]c2=O)C(=O)Cn2ccc(N)nc2=O)C(=O)Cn2cc(C)c(=O)[nH]c2=O)C(=O)Cn2cnc3c(N)ncnc32)C(=O)Cn2ccc(N)nc2=O)C(=O)Cn2cnc3c(N)ncnc32)C(=O)Cn2ccc(N)nc2=O)C(=O)Cn2cnc3c(=O)[nH]c(N)nc32)C(=O)Cn2cnc3c(N)ncnc32)C(=O)Cn2ccc(N)nc2=O)c(=O)[nH]c1=O
inhibition [1]: inactive | Activity [2]: 145% | Activity [3]: Non-toxic | Activity [4]: Non-toxic | Activity [5]: 185% | Activity [6]: Dose-dependent effect | Activity [7]: Non-toxic | Activity [8]: Non-toxic | Activity [9]: Dose-dependent effect | Activity [10]: Non-toxic | Activity [11]: Non-toxic | Activity [12]: 70% | Activity [13]: Non-toxic | Activity [14]: Non-toxic | Activity [15]: Non-toxic | Activity [16]: Non-toxic | Activity [17]: Non-toxic | Activity [18]: Non-toxic | Activity [19]: Non-toxic

Cc1cn(CC(=O)N(CCNC(=O)CN(CCNC(=O)[C@H](CCCCN)N(CCNC(=O)CNC(=O)[C@@H](CCCCN)NC(=O)[C@@H](CCCCN)NC(=O)[C@@H](C)NC(=O)[C@@H](CC(C)C)NC(=O)[C@@H](CCCCN)NC(=O)[C@@H](CC(C)C)NC(=O)[C@@H](C)NC(=O)[C@@H](C)NC(=O)[C@@H](CCCCN)NC(=O)[C@@H](CC(C)C)NC(=O)[C@@H](CC(C)C)NC(=O)[C@@H](CCCCN)NC(=O)[C@H](N)CCCCN)C(=O)Cn2cc(C)c(=O)[nH]c2=O)C(=O)Cn2ccc(N)nc2=O)CC(=O)NCCN(CC(=O)NCCN(CC(=O)NCCN(CC(=O)NCCN(CC(=O)NCCN(CC(=O)NCCN(CC(=O)NCCN(CC(=O)NCCN(CC(=O)NCCN(CC(=O)NCCN(CC(=O)NCCN(CC(=O)NCCN(CC(=O)NCCN(CC(=O)N[C@@H](CCCCN)C(N)=O)C(=O)Cn2cnc3c(N)ncnc32)C(=O)Cn2ccc(N)nc2=O)C(=O)Cn2cnc3c(N)ncnc32)C(=O)Cn2cc(C)c(=O)[nH]c2=O)C(=O)Cn2ccc(N)nc2=O)C(=O)Cn2cc(C)c(=O)[nH]c2=O)C(=O)Cn2cnc3c(N)ncnc32)C(=O)Cn2ccc(N)nc2=O)C(=O)Cn2cnc3c(N)ncnc32)C(=O)Cn2ccc(N)nc2=O)C(=O)Cn2cnc3c(=O)[nH]c(N)nc32)C(=O)Cn2cnc3c(N)ncnc32)C(=O)Cn2ccc(N)nc2=O)c(=O)[nH]c1=O
Activity [20]: inactive | Activity [21]: inactive | Activity [22]: inactive | Activity [23]: inactive | Activity [24]: Toxic | Activity [25]: Toxic | Activity [26]: Toxic | Activity [27]: Toxic
